AHR act – activates the human aryl hydrocarbon receptor. P35869. AHR-responsive luciferase reporter cells, luminescence. activation, % at 5 µM. 320,000 compounds, 2.5% hits. AID 2796; in the data active means activation above about 47%
Target sequence (P35869 whole entry, looked up): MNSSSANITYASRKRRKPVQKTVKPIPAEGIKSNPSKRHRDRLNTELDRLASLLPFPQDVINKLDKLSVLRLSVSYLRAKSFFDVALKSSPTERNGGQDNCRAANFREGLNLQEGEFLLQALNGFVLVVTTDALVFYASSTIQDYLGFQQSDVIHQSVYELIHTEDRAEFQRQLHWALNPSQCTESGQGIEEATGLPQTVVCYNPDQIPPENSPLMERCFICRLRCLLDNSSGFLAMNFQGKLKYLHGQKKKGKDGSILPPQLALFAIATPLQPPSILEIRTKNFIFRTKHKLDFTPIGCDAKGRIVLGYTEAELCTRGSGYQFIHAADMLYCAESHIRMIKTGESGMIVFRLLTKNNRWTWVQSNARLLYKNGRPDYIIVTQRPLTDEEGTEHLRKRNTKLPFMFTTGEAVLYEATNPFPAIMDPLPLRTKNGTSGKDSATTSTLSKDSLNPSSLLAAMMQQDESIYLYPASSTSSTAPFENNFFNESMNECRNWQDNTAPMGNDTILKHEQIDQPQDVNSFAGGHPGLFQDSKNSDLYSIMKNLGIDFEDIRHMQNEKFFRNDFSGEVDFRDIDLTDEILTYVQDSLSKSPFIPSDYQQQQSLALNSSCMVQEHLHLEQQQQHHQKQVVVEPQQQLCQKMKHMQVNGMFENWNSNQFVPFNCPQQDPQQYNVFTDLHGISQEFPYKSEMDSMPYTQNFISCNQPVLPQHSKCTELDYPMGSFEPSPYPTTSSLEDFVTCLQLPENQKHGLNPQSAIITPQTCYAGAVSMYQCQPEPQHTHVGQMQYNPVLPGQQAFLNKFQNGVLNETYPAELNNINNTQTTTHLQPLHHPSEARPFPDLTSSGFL
TbMetRS inhib – blocks T. brucei methionyl-tRNA synthetase activity. purified T. brucei MetRS, ATP depletion, Kinase-Glo luminescence. inhibition, % at 11.9 µM. 360,000 compounds, 0.4% hits;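 active means inhibition above a per-plate cutoff of the control wells' mean inhibition plus 3 SD, cut at about 5.5% in these data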
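Assay system: T. brucei methionyl-tRNA synthetase, purified | Medium: HEPES buffer with MgCl2, KCl, DTT, spermine, BSA, pyrophosphatase | Compound: 11.9 µM single point | Incubation: 15 min enzyme-compound preincubation, 2 h reaction, 10 min detection, 25 °C | Measured by: Kinase-Glo luciferase luminescence reporting remaining unconsumed ATP | Measure: % inhibition normalized to control-well medians | Replication: Singlicate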
TAG inh – inhibitors of triacylglycerol accumulation; H9c2 cells, Nile Red lipid (TAG) fluorescence; cells loaded with 200 µM oleic acid; inhibition, % at 12.5 µM; 230,000 compounds, 0.66% hits;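 active means pattern-corrected inhibition of lipid staining of at least 50% with the nuclear-stain viability signal not falling by more than 50%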
SMARCA2 act – activators of SMARCA2 function; activation, % at 9.1 µM; MG213 cells, MMTV-luciferase reporter, dexamethasone, overnight; 370,000 compounds, 1% hits; in the data active means activation above about 7.8%
Efflux pump mplx – antifungal efflux pump inhibition, Nile Red retention; S. cerevisiae Candida pump triplex; AID 485275; inhibition, % at 10 µM; 330,000 compounds, 0.44% hits;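 active means plate passing quality check with inhibition over a set limit, or well fluorescence over plate mean plus 4 SD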;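 further: Nile Red retained in pooled yeast measured as flow cytometry median fluorescence; higher means more Nile Red kept so more efflux inhibition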
H9c2 TAG conf – confirmation of triacylglycerol accumulation inhibitors; 990 compounds, 71% hits; inhibition, % at 12.5 µM; H9c2 lipid accumulation, Nile Red fluorescence; cells loaded with 200 µM oleic acid; AID 651629; shares compounds with TAG inh;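 active means mean inhibition across replicates of 40% or more; inactive means mean inhibition below 40%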
SMARCA2 act conf – confirmation of SMARCA2 (BRM) function activators; shares compounds with SMARCA2 act; MG213 cells, MMTV-luciferase with dexamethasone, luminescence, overnight; MG213 cells expressing E1A, Rb sequestered; DMSO wells 0%, reference activator 100%; AID 652260; activation, % at 9.1 µM; 3,500 compounds, 30% hits;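 active means activation above its plate's cutoff, the mean activation of tested wells plus 3 SD, cut at about 7.9% in these data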
GAL4-VP16 Luc – counter-screen for SMARCA2 activators: GAL4-VP16 luciferase reporter activation. activation, % at 9.1 µM. shares compounds with SMARCA2 act. HEK293 GAL4-VP16 pG5luc reporter, luciferase luminescence; scaled: DMSO wells 0%, SAHA wells 100%. 3,500 compounds, 41% hits. AID 686939;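 active means activation above the solvent-only control well mean plus 3 SD, averaged across control plates, cut at about 5.2% in these data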
Numbers stand for hits; - = inactive; . = no result given. Hits are enriched below; roughly 4.1% of the tested compounds scored in any of these assays.

SMILES | AHR act | TbMetRS inhib | TAG inh | SMARCA2 act | Efflux pump mplx | SMARCA2 act conf | GAL4-VP16 Luc | others
COc1ccc(C(=O)OCCN2CCN(C3CN(Cc4cn(Cc5ccccc5C(F)(F)F)nn4)S(=O)(=O)C3)CC2)cc1OC (stereo not drawn) | . | . | . | - | . | . | .
CCCCN(C)C(=O)CNc1nnnn1-c1ccccc1 | . | . | . | - | . | . | .
COc1ccc2c(c1)CN1C(=O)N(Cc3ccccc3)S(=O)(=O)CC21 (stereo not drawn) | . | . | . | - | . | . | .
COC(=O)c1ccc(-n2c(C)cc(C(=O)CCl)c2C)cc1 | - | - | - | - | - | . | .
Clc1ccc(-c2nnc(-c3ccccc3)o2)cn1 | . | - | . | 8.6 | - | - | -
CCN(CC)CCNC(=O)C(Cl)=C1C(Cl)=C(Cl)C(Cl)=C1Cl | . | - | 77.9 | 10.2 | . | 21.1 | - | H9c2 TAG conf=73.9
O=C(Nc1ccc2nccnc2c1)Nc1ccccc1Cl | - | - | . | 8.9 | - | - | 6.8
COCCCNC(=O)CSc1nnc(-c2cccnc2)n1C1CCCCC1 | . | . | . | - | . | . | .
CC(C)C[C@H]1CN([C@@H](Cc2ccc(O)cc2)CN2CCC[C@@H]2CN2C(=S)NC[C@@H]2Cc2ccccc2)C(=S)N1CC1CCCCCC1 | . | - | . | - | . | . | .
COC(=O)[C@H](CC(C)C)N(Cc1cn(CC2CCCCC2)nn1)S(=O)(=O)c1ccc(F)cc1Br | . | . | . | - | . | . | .
COc1ccc(NC(=O)c2onc(C)c2Cl)cc1 | - | - | - | 10.4 | - | - | 7.0
O=c1[nH]cnc2cc(-c3ccc(Br)cc3)sc12 | - | - | . | 10 | - | - | -
CC(=O)c1ccc(NC(=O)CSc2nc(=O)cc(N)n2-c2ccccc2)cc1 | - | - | - | 8.6 | - | - | 8.8
COc1ccc(OC)c(S(=O)(=O)N2CCC(C(=O)Nc3cccc(C)c3C)CC2)c1 | - | - | - | 8.4 | - | - | -
CCCCc1ccc(NC(=O)CC(C)C)cc1 | - | - | - | 9.7 | - | - | -
O=C(NC1CCN(Cc2ccccc2)CC1)c1cccc(OC(F)F)c1 | - | - | . | 10.2 | - | - | -
Cc1cc(C(=O)O)cc(S(=O)(=O)Nc2c(C)nn(C)c2C)c1C | - | - | - | 9.4 | - | - | -
CC1=CC(C)(C)N(C(=O)CN2C(=O)c3ccccc3C2=O)c2ccc(C)cc21 | - | - | . | - | - | . | .
CCCCNc1ncnc2c1cnn2-c1ccc(Cl)cc1 | - | - | - | 10.5 | - | - | 9.8
CCOC(=O)CN1CC23C=CC(O2)C(C(=O)Nc2ccc(OC)cc2OC)C3C1=O (stereo not drawn) | - | - | . | - | - | . | .
C=CCNc1cccc2c1S(=O)(=O)N[C@@H](C)CO2 | . | . | . | - | . | . | .
Cc1ccc(NC(=O)CNC(=O)c2cccc(C)c2)nc1 | - | - | - | 8.4 | - | - | -
CC(C)(C)c1cc(-c2csc(Nc3ccccc3)[n+]2Cc2ccc(C(=O)O)cc2)cc(C(C)(C)C)c1O | - | - | - | . | - | . | .
O=C(c1ccco1)N1CCN(C(=O)c2ccc(COc3ccc4c(c3)CCC4)o2)CC1 | - | - | - | - | - | . | .
CC(C)(C)OC(=O)N1CCC(CNC(=O)c2ccccc2)CC1 | - | - | - | 8.8 | - | - | -
SMILES | AHR act | TbMetRS inhib | TAG inh | SMARCA2 act | Efflux pump mplx | SMARCA2 act conf | GAL4-VP16 Luc | others
COc1ccc(CC(=O)O/N=C(\N)c2ccccn2)cc1 | - | - | - | 8.0 | - | - | 6.4
Cc1ccccc1NC(=O)c1ccc2c(c1)N(C)CCS2 | - | - | - | - | - | . | .
O=C1N(c2ccccc2)CC2CC(c3ccccc3)N3CCCC123 (stereo not drawn) | . | . | . | - | . | . | .
Cc1ccc(C(=O)/C=C2\NCCNC2=O)cc1 | - | - | - | 12 | - | 12 | 15
CC(=O)n1cc(/C=C2/N=C(c3ccccc3)OC2=O)c2ccccc21 | - | - | . | 8.2 | - | - | -
O=C(/C=C/c1ccccc1Cl)NCc1ccccc1 | - | - | . | 11 | - | - | -
COc1ccccc1C(=O)Nc1nsc(-c2ccccc2)n1 | - | - | - | 8.8 | - | 13.4 | 15.2
CCC(=O)Nc1nc(-c2ccccc2)nc(SC)c1C(C)=O | - | - | - | - | - | . | .
Cc1csc(NC(=O)CSc2ccccc2F)n1 | - | - | - | 8.4 | - | - | -
CCCCCCCCN1C(=O)[C@@H](CC(=O)N2CCN(C(=O)c3ccco3)CC2)C[C@@]2(C(=O)OC)C1=C[C@H](C1CCCC1)O[C@@H]2C | . | . | . | - | . | . | .
CCC(=O)N1CCC1(C)C(=O)Nc1cc(-c2ccccc2)nn1C (stereo not drawn) | . | - | - | 10 | . | - | 7.4
Cc1cc(N2CCN(C(=O)OC(C)(C)C)C[C@@H]2C)ccc1N1CCN(Cc2ccccc2)[C@H](C)C1 | . | . | . | - | . | . | .
Cc1cc(NS(=O)(=O)c2ccc(NC(=O)CSc3nc4sc(C)c(C)c4c(=O)n3Cc3ccco3)cc2)nc(C)n1 | . | . | . | - | . | . | .
O=C(CSc1nc2ccccc2n1Cc1ccccc1Cl)N/N=C\c1cccc(Oc2ccccc2)c1 | . | . | . | - | . | . | .

Compound activity: PubChem, several laboratories
